Screening data: PubChem, several laboratories
UCH37 inh: inhibitors of human UCH37 deubiquitinase, primary screen, biochemical, Ub-AMC cleavage, fluorescence | purified proteasome/UCH37 | 330,000 compounds, 0.33% hits | inhibition, % (concentration not given with the values) | Ubiquitin carboxyl-terminal hydrolase isozyme L5 (Homo sapiens), Q9Y5K5;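 active = mean inhibition over replicate wells above about 20%, limit read from the data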;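 note: 0% = compound-free wells with enzyme and 100% = wells lacking proteasome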
Target sequence (Q9Y5K5 whole entry, looked up): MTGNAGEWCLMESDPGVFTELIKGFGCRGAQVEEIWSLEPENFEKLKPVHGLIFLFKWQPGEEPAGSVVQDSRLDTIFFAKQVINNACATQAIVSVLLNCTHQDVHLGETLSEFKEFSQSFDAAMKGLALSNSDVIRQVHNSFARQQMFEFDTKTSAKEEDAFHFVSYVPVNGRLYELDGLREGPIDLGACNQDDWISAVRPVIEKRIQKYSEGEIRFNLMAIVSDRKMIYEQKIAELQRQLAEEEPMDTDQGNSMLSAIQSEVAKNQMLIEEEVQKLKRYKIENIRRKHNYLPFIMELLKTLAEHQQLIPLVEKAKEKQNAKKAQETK
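System: Proteasome-associated human UCH37 deubiquitinase; Input: 0.15 nM proteasome in added enzyme buffer; Also added: Ub-AMC substrate from 1 µM stock; Incubation: 30 min compound-proteasome preincubation then 25 min substrate reaction, room temperature; Detection: fluorescence, ex 355 nm, em 460 nm; Read-out: % inhibition of Ub-AMC cleavage fluorescence; Benchmarks: no-proteasome and no-compound wells.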
CASP6 VEID inh: human caspase-6 inhibitors, primary screen, biochemical, VEID-R110 fluorescence, single point, set 2 | P55212 | purified caspase-6, Z-VEID-R110 cleavage fluorescence | inhibition, % at 12.5 µM | 350,000 compounds, 0.53% hits;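 active = mean inhibition across replicates at least about 35%, with every replicate also reaching that limit, limit read from the data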;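 note: 0% = median of neutral control wells and 100% = no fluorescence left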
Target sequence (P55212 24-179 limits assumed): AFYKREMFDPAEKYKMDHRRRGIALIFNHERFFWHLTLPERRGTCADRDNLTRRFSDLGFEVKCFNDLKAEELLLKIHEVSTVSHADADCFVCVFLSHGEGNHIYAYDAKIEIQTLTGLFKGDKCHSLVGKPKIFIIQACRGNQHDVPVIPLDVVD
Target sequence (P55212 194-293 limits assumed): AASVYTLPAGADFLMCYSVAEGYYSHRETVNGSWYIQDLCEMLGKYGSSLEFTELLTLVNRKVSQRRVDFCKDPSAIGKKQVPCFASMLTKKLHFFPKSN
NSD2 HMT inh: NSD2 histone methyltransferase inhibitors, primary screen, biochemical, AlphaScreen, single concentration, set 2; Histone-lysine N-methyltransferase NSD2 (Homo sapiens), O96028; NSD2 peptide methylation, 120 min; inhibition, % at 12.5 µM; 310,000 compounds, 0.54% hits; AID 743445, 2014; in the data active = inhibition above about 50%
SIRT5 block: SIRT5 desuccinylase inhibitors, primary screen, biochemical, fluorescence imaging, single point, set 5 | Purified SirT5, succinyl-peptide AMC, trypsin-coupled fluorescence | inhibition, % at 15 µM | NAD-dependent protein deacylase sirtuin-5, mitochondrial (Homo sapiens), Q9NXA8 | 330,000 compounds, 1.1% hits; in the data active = inhibition above about 15%
FGF22 binding-1: binders of human FGF22 protein, primary screen, FGF22 synaptogenesis inhibitor project, biophysical, thermal shift, single point; Fibroblast growth factor 22 (Homo sapiens), Q9HCT0; 340,000 compounds, 1.5% hits; activity (Tm shift, normalised), % at 9.99 µM; recombinant FGF22 thermal shift, SYPRO orange fluorescence; percent of sucrose octasulfate shift, DMSO zero;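 active = mean Tm shift, scaled 0 neutral to 100 positive control, at about 1.3% or above, every replicate too, limit read from the data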
FGF22 binding-2: binders of human FGF22 protein, dose response, FGF22 synaptogenesis inhibitor project, biophysical, thermal shift, cherry-pick retest. thermal shift activity, °C (ΔTm) at 38 µM. shares compounds with FGF22 binding-1. recombinant FGF22 thermal shift, SYPRO orange fluorescence. 1,000 compounds, 2% hits;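 active = fitted rise in melting shift crosses a set limit at or below the top valid dose tested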
FGF22 TSA: binders of human FGF22 protein, dose response, FGF22 synaptogenesis inhibitor project, biophysical, thermal shift, dry powder. shares compounds with FGF22 binding-1. Thermal shift assay, SYPRO orange, melting temperature shift. Tm shift (activity), % at 38 µM. 50 tested, under 10 active;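 active = compounds whose fitted dose curve of melting temperature shift rises past a set threshold within the tested doses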
TSA no protein: compound-only thermal shift signal without protein, dose response, artefact control for FGF22 binder project, biochemical, cherry-picked samples, RT-PCR instrument. shares compounds with FGF22 binding-1. compound-only SYPRO orange thermal shift counter-screen, no protein. 1,000 compounds, 2% hits. AC50, µM (doses to about 38 µM);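 active = rising signal whose fitted curve reaches the 0.54 level within the top valid dose, showing a melting point, actives reach about 13 µM in these data; inactive = the rest, including activity in the opposite direction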; note: value is where the raw curve crosses a fixed level and not half-maximal
* = called active by the depositor; ! = a repeat was not active; [ ] = another dose, or the depositor's remark. Shown are actives, neighbours in structure and some others; about 2.6% of the full set was active somewhere.

For COC(=O)C[C@H]1C[C@@H]2c3cc(NC(=O)C4CCC4)ccc3O[C@@H]2[C@H](CO)O1 the results were CASP6 VEID inh 0.2 and FGF22 binding-1 -0.2.
For CC(C)C#Cc1cnc2c(c1)C(=O)N([C@@H](C)CO)C[C@H](C)[C@@H](CN(C)C(=O)c1cnccn1)O2 the results were CASP6 VEID inh 1.9, SIRT5 block -1.2, FGF22 binding-1 1.5*, FGF22 binding-2 0.039[42 µM] and TSA no protein inactive.
`CCC(=O)Nc1nc(C)c(-c2csc(Nc3ccccn3)n2)s1` gave UCH37 inh -7.7, CASP6 VEID inh 0.3, NSD2 HMT inh 2.8, SIRT5 block 2.0, FGF22 binding-1 1.6* and TSA no protein inactive.
Screening C[C@H](CO)N1C[C@H](C)[C@H](CN(C)S(=O)(=O)c2cn(C)cn2)Oc2ccc(NC(=O)Cn3cnnn3)cc2CC1=O returned CASP6 VEID inh 0.3, SIRT5 block -6.4 and FGF22 binding-1 -0.2.
CN1CCN(C(=O)C[C@H]2CC[C@@H]3[C@H](COC[C@H](O)CN3CC3CCOCC3)O2)CC1 was read as CASP6 VEID inh -37.4, SIRT5 block 10.1 and FGF22 binding-1 -0.1.
CC(C)(C)S(=O)(=O)C(C#N)=NNc1ccc(Cl)cc1 was read as UCH37 inh 14.4.
CCC(CC(=O)C(F)(F)F)=NNC(=O)/C(C#N)=C/N(C)C was read as UCH37 inh 0.8.
COc1ccc(CN2C[C@H](O)COC[C@@H]3O[C@H](CC(=O)NCCN4CCCC4)CC[C@H]32)cc1 was read as CASP6 VEID inh -85.3, SIRT5 block -4.5 and FGF22 binding-1 0.0.
For C[C@H](CO)N1C[C@H](C)[C@@H](CN(C)C(=O)OCc2ccccc2)OCc2cn(nn2)CCCC1=O the results were CASP6 VEID inh -5.5, SIRT5 block -2.2, FGF22 binding-1 17.3*!, FGF22 binding-2 0.091 and TSA no protein inactive.
For O=C(C[C@H]1C=C[C@@H](NC(=O)Nc2ccccc2F)[C@@H](CO)O1)NCc1ccc(Cl)cc1 the results were CASP6 VEID inh 0.8, SIRT5 block 6.0 and FGF22 binding-1 0.0.
For CN1CCN(C(=O)C[C@H]2C=C[C@@H](NC(=O)c3ccc4c(c3)OCO4)[C@H](CO)O2)CC1 the results were CASP6 VEID inh 0.7, SIRT5 block 4.5, FGF22 binding-1 1.2*, FGF22 binding-2 0.143[42 µM] and TSA no protein inactive.
`C[C@@H]1CN([C@H](C)CO)C(=O)c2cc(NS(C)(=O)=O)ccc2O[C@@H](C)CCCCO[C@H]1CN(C)Cc1ccncc1` gave CASP6 VEID inh -1.0, SIRT5 block 3.3, FGF22 binding-1 1.7*, FGF22 binding-2 -0.013[42 µM] and TSA no protein inactive.
Screening CC(C)c1ccc(NC(=O)Nc2nnc([C@H]3C[C@H](O)[C@@H](CO)O3)s2)cc1 returned CASP6 VEID inh 1.8, NSD2 HMT inh 0.7, SIRT5 block -0.8, FGF22 binding-1 26.0*, FGF22 binding-2 0.057 and TSA no protein inactive.
`Cc1cccc(-c2ccc([C@H]3[C@H](CO)N4CCCCN(Cc5ccncc5)C[C@@H]34)cc2)c1` gave FGF22 binding-1 0.0.
For O=C(O)c1cc(NS(=O)(=O)c2cccc3ccccc23)ccc1O the results were UCH37 inh -0.8 and NSD2 HMT inh 1.1.
`COc1ccc(S(=O)(=O)Nc2ccc3c(c2)CC(=O)N([C@@H](C)CO)C[C@@H](C)[C@H](CN(C)Cc2ccncc2)O3)cc1` gave CASP6 VEID inh -3.0, SIRT5 block -1.0 and FGF22 binding-1 -0.1.
`COc1ccccc1N1CCN(C(=O)CN2C(=O)c3ccccc3C2=O)CC1` gave UCH37 inh -0.4, CASP6 VEID inh 1.2, NSD2 HMT inh -0.9 and FGF22 binding-1 0.3.
Cc1noc(C)c1NC(=O)N(C)C[C@H]1Oc2ccc(NC(=O)Nc3ccc(F)cc3)cc2CC(=O)N([C@@H](C)CO)C[C@H]1C was read as CASP6 VEID inh 0.5, SIRT5 block -4.0 and FGF22 binding-1 -0.3.
Cc1cc(C(=O)N/N=C/c2c[nH]c3ccccc23)cs1 was read as CASP6 VEID inh 0.2, NSD2 HMT inh 10.3, SIRT5 block 3.2, FGF22 binding-1 2.7*, FGF22 TSA 0.1 and TSA no protein inactive.
For CO[C@@H]1CN(C)C(=O)c2ccc(NS(=O)(=O)c3ccc(F)cc3)cc2OC[C@@H](C)N(C)C[C@H]1C the results were CASP6 VEID inh -2.6, FGF22 binding-1 205.8*, FGF22 binding-2 -0.009 and TSA no protein inactive.
`Cc1ccc(-n2nnnc2/C=C\Nc2cc(C)on2)cc1` gave UCH37 inh 2.1 and NSD2 HMT inh -4.1.
`CC(C)C#Cc1cnc2c(c1)C(=O)N([C@H](C)CO)C[C@H](C)[C@H](CN(C)C(=O)c1cnccn1)O2` gave CASP6 VEID inh 0.1, SIRT5 block -6.1, FGF22 binding-1 1.5*, FGF22 binding-2 -0.007[42 µM] and TSA no protein inactive.
CC1(C)NC(=O)N(CCCOc2ccc3c(c2)CCC3)C1=O was read as UCH37 inh 1.3 and NSD2 HMT inh 15.8.
Screening C[C@@H]1CCCCO[C@H](CN(C)C(=O)C2CCCCC2)[C@H](C)CN([C@H](C)CO)C(=O)c2cc(NS(C)(=O)=O)ccc2O1 returned CASP6 VEID inh -0.2, SIRT5 block 0.5, FGF22 binding-1 1.7*, FGF22 binding-2 -0.1 and TSA no protein inactive.
